Data published in ChEMBL document CHEMBL1765064, “Discovery of potent and selective inhibitors of ataxia telangiectasia mutated and Rad3 related (ATR) protein kinase as potential anticancer agents” (J Med Chem, 2011).

What was measured:
[1] = biological target: Serine-protein kinase ATM (Homo sapiens, UniProt Q13315); test: Inhibition of full length recombinant ATM after 24 hrs by radiometric phosphate incorporation assay
Cytochrome P450 3A4 = Cytochrome P450 3A4 (Homo sapiens, UniProt P08684); test: Inhibition of CYP3A4; format: ADME
[2] = biological target: T1, Serine/threonine-protein kinase ATR (Homo sapiens, UniProt Q13535); test: Inhibition of full length recombinant ATR after 24 hrs by radiometric phosphate incorporation assay
Summary of the method: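 Radiometric [γ-33P]ATP incorporation into target peptide. Full-length ATR and ATM were made in-house; DNA-PK was purchased. Kinase, buffer and peptide were premixed, then compound was added in DMSO (7% final DMSO). Reactions started with ATP at 25 °C and were stopped with phosphoric acid (100 mM final) plus ATP (0.66 μM final). Peptide was captured on phosphocellulose, washed, and scintillation-counted.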

[3] = biological target: T1, Serine/threonine-protein kinase ATR; test: Inhibition of ATR in human HT-29 cells assessed as hydroxyurea-induced phosphorylation of H2AX by immunofluorescence microscopy; format: cell-based
[4] = biological target: DNA-dependent protein kinase catalytic subunit (Homo sapiens, UniProt P78527); test: Inhibition of DNAPK after 2 hrs by radiometric phosphate incorporation assay
[5] = biological target: Serine/threonine-protein kinase mTOR (Homo sapiens, UniProt P42345); test: Inhibition of mTOR by radiometric phosphate incorporation assay
[6] = Permeability from basolateral to apical side of human Caco2 cells; format: ADME, cell-based; details: Caco-2, read-out: permeability
HCT-116 [7] = test: Potentiation of cisplatin-induced cytotoxicity against human HCT116 cells at 0.62 uM after 96 hrs by MTS assay; format: functional
Summary of the method: (§1)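 Exponentially growing cells (ATCC lines, kept per supplier) plated and left to adhere overnight, then given inhibitor at 0.62 μM combined with cisplatin at the indicated concentrations for 96 h. Cell density read by MTS reagent, absorbance at 490 nm 1 h after addition. Fold change in cisplatin potency taken as potentiation. Synergy judged by MacSynergy analysis.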

HCT-116 [8] = test: Cytotoxicity against human HCT116 cells after 96 hrs by MTS assay; format: functional, cell-based; details: HCT-116, 96 h
Summary of the method: (§2)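 Exponentially growing cells were plated and left to adhere overnight. Compounds were added at the indicated concentrations for 96 h. MTS reagent was then added, and absorbance at 490 nm was read 1 h later as a measure of cell density.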

HFL1 [9] = test: Potentiation of cisplatin-induced cytotoxicity against human HFL1 cells at 0.62 uM after 96 hrs by MTS assay; format: cell-based; details: hfl1, 96 h; summary of the method: as §1
[10] = biological target: T1, Serine/threonine-protein kinase ATR; test: Competitive inhibition of full length recombinant ATR Morrison equation analysis
Summary of the method: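 Mean IC50s were plotted against ATP concentration and fit to the tight-binding competitive-inhibition equation IC50 = Ki(1 + [ATP]/Km) + [E]/2 to obtain Ki.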

HFL1 [11] = test: Cytotoxicity against human HFL1 cells at up to 20 uM after 96 hrs by MTS assay; format: cell-based; details: hfl1, 96 h; summary of the method: as §2
[12] = Permeability from apical to basolateral side of human Caco2 cells; format: ADME, cell-based; details: Caco-2, read-out: permeability

T1 sequence (Q13535 whole entry): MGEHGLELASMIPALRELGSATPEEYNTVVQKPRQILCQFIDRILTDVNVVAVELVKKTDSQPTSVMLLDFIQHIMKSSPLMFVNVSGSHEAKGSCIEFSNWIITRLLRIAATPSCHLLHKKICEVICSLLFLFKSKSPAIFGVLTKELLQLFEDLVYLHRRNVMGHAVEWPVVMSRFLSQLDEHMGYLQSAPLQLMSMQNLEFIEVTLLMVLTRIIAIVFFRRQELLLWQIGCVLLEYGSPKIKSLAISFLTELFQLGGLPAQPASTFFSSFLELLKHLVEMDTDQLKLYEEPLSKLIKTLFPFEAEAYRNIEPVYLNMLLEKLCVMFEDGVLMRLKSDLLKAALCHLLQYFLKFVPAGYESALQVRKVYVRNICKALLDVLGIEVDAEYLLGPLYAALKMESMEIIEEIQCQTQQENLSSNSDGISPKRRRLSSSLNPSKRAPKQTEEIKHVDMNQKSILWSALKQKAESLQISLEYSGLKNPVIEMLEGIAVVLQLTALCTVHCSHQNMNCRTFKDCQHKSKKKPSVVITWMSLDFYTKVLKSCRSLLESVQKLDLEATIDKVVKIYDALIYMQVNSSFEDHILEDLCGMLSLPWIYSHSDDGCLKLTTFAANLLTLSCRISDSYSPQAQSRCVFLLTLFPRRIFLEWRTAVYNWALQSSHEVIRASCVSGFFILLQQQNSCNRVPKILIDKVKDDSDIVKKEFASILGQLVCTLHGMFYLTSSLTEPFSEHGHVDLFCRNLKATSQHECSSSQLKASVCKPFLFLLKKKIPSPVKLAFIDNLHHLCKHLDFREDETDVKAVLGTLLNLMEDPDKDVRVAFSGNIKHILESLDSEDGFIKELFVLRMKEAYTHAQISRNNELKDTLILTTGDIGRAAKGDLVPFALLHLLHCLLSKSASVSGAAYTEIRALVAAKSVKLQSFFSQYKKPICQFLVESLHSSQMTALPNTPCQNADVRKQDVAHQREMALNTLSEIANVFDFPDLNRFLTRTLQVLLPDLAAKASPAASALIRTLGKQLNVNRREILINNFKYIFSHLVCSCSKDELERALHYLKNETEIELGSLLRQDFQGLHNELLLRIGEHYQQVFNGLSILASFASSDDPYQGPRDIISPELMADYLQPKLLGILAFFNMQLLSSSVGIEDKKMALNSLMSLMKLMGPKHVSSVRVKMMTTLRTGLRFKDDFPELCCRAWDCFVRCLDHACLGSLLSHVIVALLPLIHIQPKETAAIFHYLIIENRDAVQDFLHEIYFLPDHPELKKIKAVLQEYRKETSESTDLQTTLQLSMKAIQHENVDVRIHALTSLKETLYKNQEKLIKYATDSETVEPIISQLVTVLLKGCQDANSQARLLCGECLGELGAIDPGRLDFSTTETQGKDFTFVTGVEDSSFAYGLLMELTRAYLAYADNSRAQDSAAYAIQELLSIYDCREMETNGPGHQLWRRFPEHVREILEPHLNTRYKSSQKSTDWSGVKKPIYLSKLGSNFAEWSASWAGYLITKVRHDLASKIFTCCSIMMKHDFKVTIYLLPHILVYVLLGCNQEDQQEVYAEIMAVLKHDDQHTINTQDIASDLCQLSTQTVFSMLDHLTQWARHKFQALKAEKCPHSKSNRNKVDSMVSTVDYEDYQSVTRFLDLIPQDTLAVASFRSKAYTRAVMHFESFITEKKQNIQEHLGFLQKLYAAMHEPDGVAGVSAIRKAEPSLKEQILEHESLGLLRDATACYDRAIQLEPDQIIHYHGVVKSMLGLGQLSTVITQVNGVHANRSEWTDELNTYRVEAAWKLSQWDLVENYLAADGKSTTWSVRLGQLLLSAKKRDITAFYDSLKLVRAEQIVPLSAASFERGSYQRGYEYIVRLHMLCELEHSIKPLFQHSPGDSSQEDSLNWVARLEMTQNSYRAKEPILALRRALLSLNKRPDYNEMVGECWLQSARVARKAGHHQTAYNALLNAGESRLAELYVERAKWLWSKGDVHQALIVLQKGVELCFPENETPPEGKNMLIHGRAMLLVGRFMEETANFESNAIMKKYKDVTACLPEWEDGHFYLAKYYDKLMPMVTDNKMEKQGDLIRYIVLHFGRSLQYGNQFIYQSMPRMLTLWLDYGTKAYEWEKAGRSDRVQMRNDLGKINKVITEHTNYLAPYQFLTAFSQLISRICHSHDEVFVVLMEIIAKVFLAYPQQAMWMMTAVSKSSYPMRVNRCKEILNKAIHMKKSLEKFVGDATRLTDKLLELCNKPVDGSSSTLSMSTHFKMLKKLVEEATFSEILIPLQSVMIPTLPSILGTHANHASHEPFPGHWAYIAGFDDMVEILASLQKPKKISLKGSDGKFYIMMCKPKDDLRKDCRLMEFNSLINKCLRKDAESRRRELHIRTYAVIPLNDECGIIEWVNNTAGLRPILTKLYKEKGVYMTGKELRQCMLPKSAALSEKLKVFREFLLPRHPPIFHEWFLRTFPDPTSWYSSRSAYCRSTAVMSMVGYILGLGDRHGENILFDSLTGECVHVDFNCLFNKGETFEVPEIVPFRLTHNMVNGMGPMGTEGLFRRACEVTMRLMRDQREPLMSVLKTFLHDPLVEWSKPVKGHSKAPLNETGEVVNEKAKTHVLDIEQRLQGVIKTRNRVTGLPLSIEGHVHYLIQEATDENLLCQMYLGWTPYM
Chain of Cytochrome P450 3A4 (P08684 whole entry): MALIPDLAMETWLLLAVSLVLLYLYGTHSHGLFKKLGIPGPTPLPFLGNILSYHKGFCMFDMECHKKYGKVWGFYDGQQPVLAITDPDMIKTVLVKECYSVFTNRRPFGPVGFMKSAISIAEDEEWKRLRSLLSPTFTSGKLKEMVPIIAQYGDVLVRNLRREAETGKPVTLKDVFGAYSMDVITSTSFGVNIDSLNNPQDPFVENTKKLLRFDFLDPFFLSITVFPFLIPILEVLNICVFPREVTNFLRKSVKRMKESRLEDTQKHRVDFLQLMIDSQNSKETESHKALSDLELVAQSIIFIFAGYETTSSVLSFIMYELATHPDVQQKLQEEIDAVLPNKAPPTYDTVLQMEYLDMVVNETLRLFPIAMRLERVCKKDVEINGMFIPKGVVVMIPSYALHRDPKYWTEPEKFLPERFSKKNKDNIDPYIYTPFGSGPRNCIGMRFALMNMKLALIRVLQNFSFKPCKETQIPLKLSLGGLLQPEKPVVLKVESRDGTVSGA

IC50 [1] [µM]	IC50 [2] [µM]	IC50 [4] [µM]	SMILES	also measured
> 8	0.62	> 8	Nc1ncc(-c2ccccc2)nc1C(=O)Nc1ccccc1	IC50 (Cytochrome P450 3A4): > 100 µM; IC50 [3]: > 2.5 µM
> 8	0.64	5	Nc1ncc(-c2ccncc2)nc1C(=O)Nc1ccccc1	
6.6	0.01	> 8	CCC(C)S(=O)(=O)c1ccc(-c2cnc(N)c(C(=O)Nc3ccccc3)n2)cc1 (stereo not given)	IC50 [3]: 1.6 µM
> 8	1.5	6.6	COc1ccc(-c2cnc(N)c(C(=O)Nc3ccccc3)n2)cc1	
0.84	0.036	1.4	CS(=O)(=O)c1ccc(-c2cnc(N)c(-c3nc4ccccc4o3)n2)cc1	
> 8	2.1	> 8	Nc1ncc(C2=CCCCC2)nc1C(=O)Nc1ccccc1	
0.32	0.024	0.72	N#Cc1ccccc1-c1cnc(N)c(C(=O)Nc2ccccc2)n1	
> 8	0.4	2.2	N#Cc1cccc(-c2cnc(N)c(C(=O)Nc3ccccc3)n2)c1	
> 8	1.7	> 8	Cc1ccc(-c2cnc(N)c(C(=O)Nc3ccccc3)n2)cc1	
> 8	0.008	3.2	CC(CCO)S(=O)(=O)c1ccc(-c2cnc(N)c(C(=O)Nc3ccccc3)n2)cc1 (stereo not given)	IC50 [3]: 0.38 µM
> 8	2.4	> 8	Nc1ncc(-c2ccccc2O)nc1C(=O)Nc1ccccc1	
> 8	0.054	> 8	CN(C)C(=O)c1ccc(-c2cnc(N)c(C(=O)Nc3ccccc3)n2)cc1	IC50 [3]: 2 µM
> 8	2.2	4.2	COc1cccc(-c2cnc(N)c(C(=O)Nc3ccccc3)n2)c1	
> 8	2.4	> 8	Nc1ncc(-c2ccc(Cl)cc2)nc1C(=O)Nc1ccccc1	
> 8	1.6	> 8	Nc1ncc(-c2cccc(Cl)c2)nc1C(=O)Nc1ccccc1	
> 8	3	> 8	Nc1ncc(C2CCCCC2)nc1C(=O)Nc1ccccc1	
	> 100		O=c1cc(-c2cccc3c2Sc2ccccc2S3)oc(N2CCOCC2)c1 [KU-55933]	IC50 [5]: 9.3 µM
> 8	0.7	3.8	Nc1ncc(-c2ccccc2Cl)nc1C(=O)Nc1ccccc1	
0.12	0.023	2.4	CS(=O)(=O)c1ccc(-c2cnc(N)c(-c3cc4ccccc4[nH]3)n2)cc1	
> 8	3.56	> 8	CS(=O)(=O)c1ccc(-c2cnc(N)c(C(=O)NC3CCCCC3)n2)cc1	
> 8	0.008	5.6	CC(C)S(=O)(=O)c1ccc(-c2cnc(N)c(C(=O)Nc3ccccc3)n2)cc1	IC50 [3]: 1 µM
0.72	0.022	2.9	CS(=O)(=O)c1ccc(-c2cnc(N)c(-c3nc4ccccc4s3)n2)cc1	
> 8	5.2	> 8	Nc1ncc(Br)nc1C(=O)Nc1ccccc1	
> 8	0.74	> 8	COc1ccccc1-c1cnc(N)c(C(=O)Nc2ccccc2)n1	
> 8	1.3	> 8	CS(=O)(=O)c1ccccc1-c1cnc(N)c(C(=O)Nc2ccccc2)n1	
2.6	0.18	7	CNC(=O)c1ccc(-c2cnc(N)c(C(=O)Nc3ccccc3)n2)cc1	

The next lines start with the molecule.

SMILES	IC50 [1] [µM]	IC50 [2] [µM]	IC50 [4] [µM]	also measured
O=c1cc(N2CCOCC2)oc2c1ccc1ccccc12	> 100	> 100		
C[S+]([O-])c1ccccc1-c1cnc(N)c(C(=O)Nc2ccccc2)n1 (stereo not given)	3	0.13	2	
CS(=O)(=O)c1ccc(-c2cnc(N)c(C(=O)Nc3ccccc3)n2)cc1	> 8	0.026	4.4	
CS(=O)(=O)c1ccc(-c2cnc(N)c(-c3nc4ccccc4[nH]3)n2)cc1	0.38	0.03	2.1	
Cc1cccc(-c2cnc(N)c(C(=O)Nc3ccccc3)n2)c1	> 8	0.56	> 8	
Nc1ncc(-c2ccc(C(=O)N3CCCCC3)cc2)nc1C(=O)Nc1ccccc1	> 8	0.026	> 8	IC50 [3]: 6.5 µM
Nc1ncc(-c2ccc(O)cc2)nc1C(=O)Nc1ccccc1	5.8	0.32	1.8	
NC(=O)c1ccc(-c2cnc(N)c(C(=O)Nc3ccccc3)n2)cc1	2.9	0.11	1.2	
CN(C)C(=O)c1ccc(-c2cnc(N)c(C(=O)Nc3ccccc3)n2)cc1Cl	> 8	0.048	> 8	IC50 [3]: 12 µM
Cc1ccccc1-c1cnc(N)c(C(=O)Nc2ccccc2)n1	> 8	1.4	1.4	
Nc1nccnc1C(=O)Nc1ccccc1	> 8	7.1	> 8	
CC(CN(C)C)S(=O)(=O)c1ccc(-c2cnc(N)c(C(=O)Nc3ccccc3)n2)cc1 (stereo not given)	> 8	0.012	> 8	Papp B→A [6]: 23 ×10⁻⁶ cm/s; IC50 [3]: 0.42 µM; fold change (FC) (HCT-116 [7]): 7; IC50 (HCT-116 [8]): 1.1 µM; fold change (FC) (HFL1 [9]): 1.1; Ki [10]: 0.006 µM; Activity (HFL1 [11]): Non-toxic; Papp A→B [12]: 17 ×10⁻⁶ cm/s
Nc1ncc(-c2ccc(C(=O)N3CCC3)cc2)nc1C(=O)Nc1ccccc1	> 8	0.1	> 8	IC50 [3]: 1 µM
Nc1ncc(-c2ccc(S(=O)(=O)[C@@H]3CCOC3)cc2)nc1C(=O)Nc1ccccc1	5	0.01	4.4	IC50 [3]: 0.46 µM
CS(=O)(=O)c1cccc(-c2cnc(N)c(C(=O)Nc3ccccc3)n2)c1	6.6	0.34	0.74	
Nc1ncc(-c2cccnc2)nc1C(=O)Nc1ccccc1	> 8	0.18	> 8	IC50 (Cytochrome P450 3A4): 2 µM
Cn1c(=O)c2c(ncn2C)n(C)c1=O [CAFFEINE]	200	1100	10000	IC50 [5]: 400 µM
CCS(=O)(=O)c1ccc(-c2cnc(N)c(C(=O)Nc3ccccc3)n2)cc1	> 8	0.012	5.8	IC50 [3]: 1.5 µM
Nc1ncc(-c2ccc(C(=O)N3CCCC3)cc2)nc1C(=O)Nc1ccccc1	> 8	0.054	2.8	IC50 [3]: 1.4 µM
COc1cc2c(c(OC)c1OC)-c1c(cc3c(c1OC)OCO3)CC(C)C(C)C2 (stereo not given) [SCHISANDRIN B]	1740	7.2		
C[S+]([O-])c1ccc(-c2cnc(N)c(C(=O)Nc3ccccc3)n2)cc1 (stereo not given)	> 8	0.056	6.8	IC50 [3]: 5.4 µM
N#Cc1ccc(-c2cnc(N)c(C(=O)Nc3ccccc3)n2)cc1	> 8	0.18	> 8	
CC(C)(C)S(=O)(=O)c1ccc(-c2cnc(N)c(C(=O)Nc3ccccc3)n2)cc1	> 8	0.006	> 8	IC50 [3]: 1 µM
CCCS(=O)(=O)c1ccc(-c2cnc(N)c(C(=O)Nc3ccccc3)n2)cc1	5.4	0.014	> 8	IC50 [3]: 2 µM
Nc1ncc(-c2cccc(O)c2)nc1C(=O)Nc1ccccc1	> 8	0.54	2.2	
